# In the library only some 1.7% were active in any assay of this set; here they are far more common.
# PfHsp90 yeast 2 = growth inhibition of yeast expressing Plasmodium Hsp90; S. cerevisiae expressing PfHsp90, BacTiter-Glo ATP, 48 h; yeast lacking PDR1 and PDR3 efflux regulators; inhibition, % at 9.4 µM; hit rate 0.32% among 310,000; AID 504621;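 active = every replicate shows inhibition above about 80%, whatever the replicate mean, limit read from the data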;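 note: 0% = DMSO neutral controls and 100% = 20 µM radicicol positive controls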
# PglD DTNB = inhibitors of Campylobacter jejuni PglD acetyltransferase; purified PglD enzyme, DTNB colorimetric CoA detection; inhibition, % at 12.5 µM; hit rate 0.098% among 360,000; in the data active = inhibition above about 16%, passing the limit was not always enough
# CSC inhib = cancer stem cell inhibition. cancer stem cell-like cells viability, luminescence. AID 2717. hit rate 1.1% among 300,000. inhibition, % at 7.5 µM; in the data active = inhibition above about 75%; tested in HMLE shEcad cells
# SKKanGAS inh = blocks kanamycin growth of S. pyogenes SKKanGAS strain. inhibition, % at 7.5 µM. BacTiter-Glo, 6 h. hit rate 1.3% among 300,000;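 active = mean replicate score, as percent of positive control median, at least 50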;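 note: strain carries kanamycin resistance gene driven by streptokinase promoter and grows in 40 µg/ml kanamycin; loss of luminescence reflects streptokinase promoter inhibition or plain growth inhibition; 0% = median of DMSO wells and 100% = positive control at its reference dose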
# FN deposition inh = fibronectin deposition inhibition | AH1F fibroblasts, Alexa488-fibronectin deposition fluorescence, overnight | inhibition, % at 12.6 µM | hit rate 0.086% among 350,000 | AID 743247;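 active = mean inhibition across replicates of 30% or more, regardless of how many single replicates reach that level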;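 note: positive control wells lacked labelled fibronectin entirely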
#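 Material: AH1F fibroblast monolayer depositing Alexa488-labelled fibronectin into matrix | Input: 10000 AH1F cells/well | Medium: DMEM plus 2% serum, read in PBS | Reagent: Alexa488-fibronectin, 24 nM final in well | Compound dosing: One dose per compound, pinned | Schedule: 1 h adhesion, overnight exposure | Measured by: Fluorescence at 485 nm excitation, 525 nm emission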
# Rtt109 HAT inh = inhibitors of Candida albicans Rtt109/Vps75 histone acetyltransferase; Q5AAJ8; purified Rtt109/Vps75, ThioGlo CoA-SH fluorescence, 4 h; inhibition, % at 34.9 µM; hit rate 0.16% among 330,000;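 active = inhibition of at least 50% in every replicate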
# Target sequence (Q5AAJ8 whole entry, looked up): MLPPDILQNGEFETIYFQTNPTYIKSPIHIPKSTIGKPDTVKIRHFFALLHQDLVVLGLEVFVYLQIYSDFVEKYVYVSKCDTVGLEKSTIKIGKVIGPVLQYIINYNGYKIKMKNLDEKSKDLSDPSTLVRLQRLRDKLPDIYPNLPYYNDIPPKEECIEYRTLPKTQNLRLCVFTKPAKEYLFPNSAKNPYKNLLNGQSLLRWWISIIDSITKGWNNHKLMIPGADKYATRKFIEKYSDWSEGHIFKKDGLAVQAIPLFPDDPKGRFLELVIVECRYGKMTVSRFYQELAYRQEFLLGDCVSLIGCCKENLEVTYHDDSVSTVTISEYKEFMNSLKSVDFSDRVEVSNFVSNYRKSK
# * = called active by the depositor; ? = inconclusive; nt = not tested or not shown; + = active, no number.
SMILES,PfHsp90 yeast 2,PglD DTNB,CSC inhib,SKKanGAS inh,FN deposition inh,Rtt109 HAT inh
COc1ccc2nc(N3C(=O)/C(=C/c4ccccc4)NC3=S)sc2c1,-33.1,6.1,-3.2,92.4*,-3.1,-5.6
Cc1ccc(-c2[nH]nc(N)c2N=Nc2ccccc2C)cc1,-5.7,-5.2,50.0,74.5*,-10.2,-3.7
C[C@H]1CN([C@@H](C)CO)C(=O)c2c(c3ccccc3n2C)-c2ccccc2CO[C@@H]1CN(C)C(=O)Nc1ccc(-c2ccccc2)cc1,nt,nt,nt,nt,4.4,nt
O=C(CON=C1c2ccccc2-c2ccccc21)NC12CC3CC(CC(C3)C1)C2,6.5,0.0,178.9*,34.4,-1.0,-1.1
Clc1ccc(-c2nnnn2-c2ccc(Cl)cc2)cc1,-12.9,-1.3,-7.0,12.3,4.4,-11.6
COc1ccc(CN2C[C@@H](C)[C@@H](OC)CN(C)C(=O)c3cc(NC(=O)C4CC4)ccc3OC[C@H]2C)cc1,nt,1.4,nt,nt,-0.6,nt
O=C/C=C/c1c(-c2ccccc2)cc2oc3ccccc3cc1-2,-21.1,2.6,98.5*,10.3,-5.1,-6.5
CCN(CCNCC(O)COc1ccccc1C(C)C)c1cccc(C)c1 (stereo not drawn),-2.2,4.6,99.9*,14.6,1.0,2.9
C[C@H]1CCCCO[C@@H](CN(C)S(=O)(=O)c2ccccc2)[C@@H](C)CN([C@@H](C)CO)C(=O)c2cc(NC(=O)C3CCCCC3)ccc2O1,nt,4.5,nt,nt,3.1,nt
CCOc1ccc2[nH]c3ncccc3c(=O)c2c1,16.6,nt,-15.7,3.5,-0.2,nt
O=C(c1ccc(Cl)cc1)C(CN1CCCC1)c1ccccc1 (stereo not drawn),-49.6,-1.6,34.8,-8.0,53.2*,-0.5
CCc1c(C2(O)CCCCC2)[nH]c2cc(C(F)(F)F)ccc12,51.5,-0.2,129.8*,34.1,nt,29.0
Cc1ccc(-n2c(-c3ccc(Br)cc3)c[n+]3c2CCc2ccc4cccnc4c2-3)cc1,-20.0,-1.8,63.9,80.6*,-4.1,14.7
Clc1ccccc1OCCCn1ccnc1,0.9,-7.7,-8.4,-16.2,0.7,-2.0
COc1ccc(/C=N/Nc2nc3ccccc3[nH]2)c(OC)c1OC,-36.7,nt,2.7,2.2,1.1,2.0
O=c1cc(-c2ccccc2)[nH]n1-c1nc2ccccc2s1,-42.4,-0.5,98.0*,81.6*,nt,0.4
C=CCn1c(SCC(=O)c2[nH]c(C)c(C(=O)OCC)c2C)nc2scc(-c3ccc(OC)c(OC)c3)c2c1=O,-8.8,nt,93.0*,19.6,0.7,-2.9
Cc1c(N=Cc2cc(Br)cc(Br)c2O)cccc1C(=O)O,102.5*,nt,4.2,9.5,nt,8.9
Cc1ccc(-c2nc(CS(=O)CC(=O)NCc3ccc4c(c3)OCO4)c(C)o2)cc1 (stereo not drawn),-8.5,2.0,75.7*,-0.3,nt,-3.4
CC(=O)Nc1ccc2c(c1)CC(=O)N(C)C[C@H](C)[C@H](CN(C)C(=O)NC(C)C)O2,nt,nt,nt,nt,7.2,nt
CCCCOC(=O)c1cc(-c2ccc(/C=N/n3cnnc3)o2)ccc1Cl,-8.4,6.6,-8.7,0.2,nt,-3.0
CC(C)c1nnc(NC(=O)c2nc(S(=O)(=O)Cc3ccc(F)cc3)ncc2Cl)s1,0.7,-4.0,106.0*,6.6,-0.8,19.0
Oc1ccc(Cl)cc1-c1cc(-c2ccccc2)n[nH]1,4.4,0.8,50.3,55.1*,8.0,-6.4
CN(C)C(=O)C[C@H]1C=C[C@@H](NS(=O)(=O)c2ccccc2)[C@@H](CO)O1,nt,-0.8,nt,nt,1.8,nt
CCCC#Cc1ccc2c(c1)O[C@H](CN(C)C(=O)CN(C)C)[C@@H](C)CN([C@H](C)CO)S2(=O)=O,nt,nt,nt,nt,-0.9,nt
SMILES,PfHsp90 yeast 2,PglD DTNB,CSC inhib,SKKanGAS inh,FN deposition inh,Rtt109 HAT inh
CC(C)(c1ccccc1)c1ccc(OCC(O)CNC2CCN(Cc3ccccc3)CC2)cc1 (stereo not drawn),-24.3,4.4,106.5*,13.3,-3.2,?
C[C@H]1CN([C@@H](C)CO)C(=O)c2cccc(NS(=O)(=O)c3cccs3)c2O[C@@H]1CN(C)C,nt,-2.6,nt,nt,3.9,nt
N/C(Cc1ccc(Cl)cc1Cl)=N\OC(=O)c1ccc(Br)o1,97.6*,-3.5,0.2,0.9,-35.1,-7.7
Cc1cc(C)nc(Nc2nc3ccccc3[nH]2)n1,-7.2,1.5,-13.2,0.4,-9.7,-6.9
CC(C)n1nnc(-c2ccc(OCc3ccccc3F)cc2)n1,1.4,5.3,11.2,10.6,-10.0,6.5
COc1ccc(S(=O)(=O)Nc2ccc3c(c2)C(=O)N([C@H](C)CO)C[C@@H](C)[C@H](CN(C)C)OCCCC[C@H](C)O3)cc1,nt,-1.2,nt,nt,6.3,nt
Cc1cc(=O)c(C(=O)O)cn1Nc1ccc(Cl)cc1,15.4,6.7,-5.0,65.1*,8.0,-5.9
O=C(Cn1nnc(-c2cc(C(F)(F)F)cc(C(F)(F)F)c2)n1)NNC(=S)Nc1ccc(Cl)cc1,-58.4,nt,-7.1,77.9*,-0.9,-6.8
O=C(C1CCC1)N1CC(=O)N2[C@H](CO)[C@H](c3ccc(C#Cc4cccc(F)c4)cc3)[C@H]2C1,nt,nt,nt,nt,6.3,nt
O=C(Nc1cccc(NC(=O)c2cccs2)c1)c1ccc([N+](=O)[O-])o1,-39.7,8.2,?,58.8*,6.6,3.2
O=C(Nc1ncc(Cc2ccc(SC(F)F)cc2)s1)c1ccccc1,0.4,1.2,67.7,81.6*,2.2,-6.9
COC(=O)c1c(NC(=O)Cc2ccccc2)sc2c1CC(C)(C)NC2(C)C,-8.2,4.8,-5.8,4.9,-4.7,7.0
O=C(Cc1ccccc1)NN=Cc1ccccc1,-25.5,2.8,nt,nt,-1.5,-21.8
NC(=O)N=Nc1c2[nH]c3ccccc3nc-2c2ccccc12,67.9,4.1,58.4,72.1*,18.4,-12.1
Cc1cc(C(=O)NNc2ccc(F)cc2F)no1,13.3,0.7,75.1*,-6.0,3.6,7.5
Cc1ccc(NC2=C/C(=N/S(=O)(=O)c3cccs3)c3ccccc3C2=O)cc1,20.4,nt,+,88.7*,14.7,0.5
O=[N+]([O-])c1ccccc1N/N=C/c1c[nH]c2ccccc12,10.1,3.8,-7.8,12.2,nt,-1.6
CCOC(=O)c1c(NC(=S)NCCc2ccccc2)sc2c1CC(C(C)C)OC2 (stereo not drawn),-6.3,-5.7,45.7,101.3*,nt,5.1
O=C(Nc1ccc(N2CCCC2)c(S(=O)(=O)Nc2cccc(C(F)(F)F)c2)c1)c1cccs1,-36.1,nt,14.9,52.1*,7.3,2.6
CCCCCn1c(N)c(-c2nc3ccccc3s2)c2c([N+](=O)[O-])nn(CC)c(=O)c21,nt,nt,30.7,54.3*,-0.3,-5.3
O=C(CSc1ccc(Cl)cc1)NC1=NN(c2ccccc2)C(=O)C1,7.6,-2.3,-3.3,77.5*,0.7,3.9
Cc1ccccc1N1CCN(S(=O)(=O)c2nnc(NC(=O)c3ccco3)s2)CC1,31.0,-1.3,33.6,50.6*,6.9,10.0

# Assay outcomes from PubChem.
